Results reported in ChEMBL document CHEMBL3098086, “Synthesis and biological evaluation of α-triazolyl chalcones as a new type of potential antimicrobial agents and their interaction with calf thymus DNA and human serum albumin” (Eur J Med Chem, 2014).
Values after ≈ are worked out from the molar mass of the structure shown.

How the values were obtained:
Pseudomonas aeruginosa = assay: Antibacterial activity against Pseudomonas aeruginosa ATCC 27853 after 24 hrs by twofold serial dilution method; assay type: functional; conditions: ATCC 27853, 24 h
Outline: (§1)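 Bacterial strains: S. aureus ATCC 25923, B. subtilis ATCC 21216, M. luteus ATCC 4698, E. coli JM109, P. aeruginosa ATCC 27853, B. proteus ATCC 13315. MICs by two-fold broth microdilution in 96-well plates per NCCLS. Chloromycin and Norfloxacin served as positive controls.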

Candida = assay: Antifungal activity against Candida mycoderma ATCC 96918 after 24 hrs by micro broth dilution method; assay type: functional; conditions: ATCC 96918, 24 h
Outline: (§2)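 Fungi: C. albicans ATCC 76615 and C. mycoderma ATCC 96918. MICs by two-fold broth microdilution in 96-well plates per NCCLS. Fluconazole served as positive control.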

Salmonella typhi = assay: Antibacterial activity against Bacillus typhi after 24 hrs by twofold serial dilution method; assay type: functional, Salmonella enterica subsp. enterica serovar Typhi; conditions: Salmonella enterica
Outline: (§3)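 Two-fold broth microdilution per NCCLS recommendations. The MIC was read as the minimum inhibitory concentration. Chloromycin and Norfloxacin served as positive controls. Strains were Bacillus typhi (Gram-negative panel) and methicillin-resistant S. aureus N315.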

Candida albicans = assay: Antifungal activity against Candida albicans ATCC 76615 after 24 hrs by micro broth dilution method; assay type: functional; conditions: ATCC 76615, 24 h; outline: as §2
Staphylococcus aureus [1] = assay: Antibacterial activity against methicillin-resistant staphylococcus aureus N315 after 24 hrs by twofold serial dilution method; assay type: functional; conditions: N315, 24 h; outline: as §3
Micrococcus luteus = assay: Antibacterial activity against Micrococcus luteus ATCC 4698 after 24 hrs by twofold serial dilution method; assay type: functional; conditions: ATCC 4698, 24 h; outline: as §1
Bacillus = assay: Antibacterial activity against Bacillus proteus ATCC 13315 after 24 hrs by twofold serial dilution method; assay type: functional; conditions: ATCC 13315, 24 h; outline: as §1
Staphylococcus aureus [2] = assay: Antibacterial activity against Staphylococcus aureus ATCC 25923 after 24 hrs by twofold serial dilution method; assay type: functional; conditions: ATCC 25923, 24 h; outline: as §1
Escherichia coli = assay: Antibacterial activity against Escherichia coli JM109 after 24 hrs by twofold serial dilution method; assay type: functional; conditions: JM109, 24 h; outline: as §1
Bacillus subtilis = assay: Antibacterial activity against Bacillus subtilis ATCC 21216 after 24 hrs by twofold serial dilution method; assay type: functional; conditions: ATCC 21216, 24 h; outline: as §1

| SMILES | MIC (Pseudomonas aeruginosa) [µg/mL] | MIC (Candida) [µg/mL] | MIC (Salmonella typhi) [µg/mL] | MIC (Candida albicans) [µg/mL] | MIC (Staphylococcus aureus [1]) [µg/mL] | MIC (Micrococcus luteus) [µg/mL] | MIC (Bacillus) [µg/mL] | MIC (Staphylococcus aureus [2]) [µg/mL] | MIC (Escherichia coli) [µg/mL] | MIC (Bacillus subtilis) [µg/mL] |
| --- | --- | --- | --- | --- | --- | --- | --- | --- | --- | --- |
| Cc1ccc(C(=O)/C(=C/c2ccccc2)n2cncn2)c(C)c1 | 256 (≈ 844 µM) | 256 (≈ 844 µM) | 128 (≈ 422 µM) | 128 (≈ 422 µM) | 64 (≈ 211 µM) | 256 (≈ 844 µM) | 128 (≈ 422 µM) | 128 (≈ 422 µM) | 256 (≈ 844 µM) | 128 (≈ 422 µM) |
| O=C(/C(=C/c1ccc(Cl)cc1)n1cncn1)c1ccc(F)cc1F | 128 (≈ 370 µM) | 16 (≈ 46.3 µM) | 32 (≈ 92.6 µM) | 16 (≈ 46.3 µM) | 32 (≈ 92.6 µM) | 64 (≈ 185 µM) | 64 (≈ 185 µM) | 16 (≈ 46.3 µM) | 64 (≈ 185 µM) | 32 (≈ 92.6 µM) |
| CN(C)c1ccc(/C=C(/C(=O)c2ccc(F)cc2F)n2cncn2)cc1 | 256 (≈ 722 µM) | 64 (≈ 181 µM) | 64 (≈ 181 µM) | 16 (≈ 45.2 µM) | 32 (≈ 90.3 µM) | 64 (≈ 181 µM) | 64 (≈ 181 µM) | 64 (≈ 181 µM) | 128 (≈ 361 µM) | 64 (≈ 181 µM) |
| Cc1ccc(C(=O)/C(=C/c2ccccc2)n2cncn2)cc1C | 128 (≈ 422 µM) | 256 (≈ 844 µM) | 128 (≈ 422 µM) | 16 (≈ 52.7 µM) | 256 (≈ 844 µM) | 128 (≈ 422 µM) | 128 (≈ 422 µM) | 256 (≈ 844 µM) | 16 (≈ 52.7 µM) | 64 (≈ 211 µM) |
| O=C(/C(=C/c1ccccc1)n1cncn1)c1ccc(Cl)cc1 | 256 (≈ 826 µM) | 64 (≈ 207 µM) | 64 (≈ 207 µM) | 16 (≈ 51.7 µM) | 32 (≈ 103 µM) | 64 (≈ 207 µM) | 64 (≈ 207 µM) | 64 (≈ 207 µM) | 128 (≈ 413 µM) | 64 (≈ 207 µM) |
| O=C(/C(=C/c1ccccc1)n1cncn1)c1ccc(F)cc1N1CCOCC1 | 64 (≈ 169 µM) | 32 (≈ 84.6 µM) | 32 (≈ 84.6 µM) | 128 (≈ 338 µM) | 128 (≈ 338 µM) | 64 (≈ 169 µM) | 32 (≈ 84.6 µM) | 32 (≈ 84.6 µM) | 16 (≈ 42.3 µM) | 32 (≈ 84.6 µM) |
| OC(Cn1cncn1)(Cn1cncn1)c1ccc(F)cc1F [FLUCONAZOLE] | – | 4 (≈ 13.1 µM) | – | 1 (≈ 3.27 µM) | – | – | – | – | – | – |
| O=C(/C(=C/c1ccccc1)n1cncn1)c1ccc(N2CCCCC2)cc1N1CCCCC1 | 128 (≈ 290 µM) | 16 (≈ 36.2 µM) | 32 (≈ 72.5 µM) | 16 (≈ 36.2 µM) | 32 (≈ 72.5 µM) | 64 (≈ 145 µM) | 64 (≈ 145 µM) | 16 (≈ 36.2 µM) | 64 (≈ 145 µM) | 32 (≈ 72.5 µM) |
| O=C(/C(=C/c1ccccc1)n1cncn1)c1ccc(F)cc1F | 128 (≈ 411 µM) | 64 (≈ 206 µM) | 32 (≈ 103 µM) | 128 (≈ 411 µM) | 64 (≈ 206 µM) | 64 (≈ 206 µM) | 64 (≈ 206 µM) | 32 (≈ 103 µM) | 32 (≈ 103 µM) | 64 (≈ 206 µM) |
